# Rows were chosen to be rich in hits. Some 3.7% of all compounds tested hit in one or more screens of this group.
# Kir21 block – Kir2.1 (mouse) channel inhibition; HEK293-Kir2.1, FluxOR thallium flux fluorescence; hits give low values; B-score at 10 µM; 310,000 compounds, 0.85% hits;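 active = fluorescence ratio B-score at or below minus 3 SD of library scores, with starting-brightness B-score within 2 SD, cut at about -4.2 in these data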;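 note: channel flux triggered by added potassium and thallium sulfate stimulus; B-score of peak minus minimum fluorescence over baseline after thallium stimulus; more negative B-score means stronger Kir2.1 block with less thallium influx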
# hERG protect – shields human hERG channel from block by proarrhythmic agents; 310,000 compounds, 0.51% hits; AID 1511; CHO-hERG, FluxOR thallium flux, dofetilide IC70 present; activation (rescue from dofetilide block), less the hit threshold, % at 10 µM;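 active = activation above the mean of controls blocked by dofetilide plus 5 SD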;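 note: thallium influx through hERG after potassium depolarization seen as dye fluorescence rise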
# KCNK3 inh – human KCNK3 channel inhibition, primary screen; CHO-KCNK3 thallium flux, FluxOR fluorescence; hits give low values; O14649; B-score at 10 µM; AID 602410; 340,000 compounds, 0.84% hits;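 active = B-score under library mean minus 4 SD, starting fluorescence ratio at most library mean plus 5 SD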;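 note: more negative B-score means stronger inhibition of thallium flux through KCNK3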
# KCNQ1 act – human KCNQ1 channel potentiation or activation. P51787. CHO-K1 KCNQ1, thallium flux FluxOR fluorescence; hits give high values. B-score at 10 µM. 310,000 compounds, 0.35% hits. AID 2648;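 active = fluorescence ratio B-score, a plate-corrected score, at least three library SD, with initial intensity B-score within 5 SD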
# Target sequence (P51787 whole entry, looked up): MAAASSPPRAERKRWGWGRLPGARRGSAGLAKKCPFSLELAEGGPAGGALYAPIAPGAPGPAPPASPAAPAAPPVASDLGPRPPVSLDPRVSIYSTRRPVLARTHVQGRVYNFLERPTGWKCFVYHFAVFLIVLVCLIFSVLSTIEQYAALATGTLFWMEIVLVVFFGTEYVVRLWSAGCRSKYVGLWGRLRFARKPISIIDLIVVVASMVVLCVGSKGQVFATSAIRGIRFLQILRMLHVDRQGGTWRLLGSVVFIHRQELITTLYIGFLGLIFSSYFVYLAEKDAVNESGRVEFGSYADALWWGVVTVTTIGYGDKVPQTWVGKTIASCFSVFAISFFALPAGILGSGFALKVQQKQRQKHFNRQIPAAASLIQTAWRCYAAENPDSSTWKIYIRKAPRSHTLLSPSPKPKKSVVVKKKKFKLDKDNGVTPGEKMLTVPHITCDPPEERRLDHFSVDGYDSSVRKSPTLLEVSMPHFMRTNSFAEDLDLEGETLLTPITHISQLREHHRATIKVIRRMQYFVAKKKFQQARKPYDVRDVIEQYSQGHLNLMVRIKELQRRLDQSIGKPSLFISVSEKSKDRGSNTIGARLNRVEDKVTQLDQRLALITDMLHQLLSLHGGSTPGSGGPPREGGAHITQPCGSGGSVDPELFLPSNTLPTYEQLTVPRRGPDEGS
#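 Schedule – 37 °C overnight plating, 90-min dark dye load, 20-min compound pretreatment · System – stable KCNQ1 CHO-K1 line · Probe or stimulus – thallium- and potassium-containing depolarizing buffer · Measured by – kinetic FluxOR fluorescence, 10 s baseline plus 110 s post-stimulus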
# KCNK9 block – blocks the human KCNK9 two-pore domain potassium channel. Q9NPC2. HEK293 KCNK9, FluxOR thallium flux fluorescence; hits give low values. B-score at 10 µM. 310,000 compounds, 1.2% hits. AID 488922;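 active = ratio B-score over 3 SD below the library mean, with starting fluorescence within 5 SD of its mean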;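 note: negative B-score means less thallium flux so channel inhibition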
# KCNQ1 block – human KCNQ1 channel inhibition; CHO-K1 KCNQ1, FluxOR thallium flux fluorescence; hits give high values; P51787; B-score at 10 µM; 310,000 compounds, 1.3% hits; AID 2642;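 active = compounds whose thallium flux B-score, printed positive for inhibition, exceeds three library SD while starting fluorescence stays within three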;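 note: channel opened by potassium depolarization with thallium stimulus after 20 min compound exposure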
# KCNK9 inh conf – human KCNK9 inhibitor confirmation. shares compounds with KCNK9 block. HEK293 KCNK9 cells, FluxOR thallium flux fluorescence. inhibition, % at 10 µM. 4,900 compounds, 43% hits. AID 492992;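 active = thallium signal inhibited by more than 5 SD of the compound-free buffer control wells, on both duplicate plates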;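 note: 0% = assay buffer control wells without compound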
# Kir2-1 spec – tests whether KCNK9 modulators also affect mouse Kir2.1. inhibition, % at 10 µM. 4,900 compounds, 4% hits. shares compounds with KCNK9 block. Kir2.1 cells, FluxOR thallium flux fluorescence;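 active = thallium signal drop more than 5 SD beyond the mean of the no-compound control wells, seen in both duplicate plates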;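 note: signal is fluorescence rise after thallium addition divided by baseline fluorescence; plate controls were assay buffer only for no effect and full block by chlorpromazine control for full effect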
# KCNK9 uninduced – second counter-screen for KCNK9 modulators: effect in non-induced cells | shares compounds with KCNK9 block | non-induced KCNK9-HEK293, FluxOR thallium flux | inhibition, % at 10 µM | 4,900 compounds, 40% hits;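 active = thallium signal drop beyond 5 SD of the untreated control mean, on both duplicate plates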;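 note: plate controls were buffer only IC0 wells for no effect and SID17386958 at its maximal inhibitory level for full effect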
# An asterisk follows results filed as active; i = inactive; . = no result given.
SMILES,Kir21 block,hERG protect,KCNK3 inh,KCNQ1 act,KCNK9 block,KCNQ1 block,KCNK9 inh conf,Kir2-1 spec,KCNK9 uninduced
Cc1oc(-c2ccccc2Cl)nc1CS(=O)CC(=O)NCc1ccccc1Cl (stereo not given),-0.01,-12.1,i,i,i,i,.,.,.
Cc1ccc(C2CC2C(=O)NNC(=S)Nc2ccc(Cl)cc2)cc1 (stereo not given),-1.22,-15.7,i,i,i,10*,i,i,i
COc1ccccc1OCCOc1ccc(/C=C2\C(=N)N3N=C(S(C)(=O)=O)SC3=NC2=O)cc1,0.49,-25.8,i,i,i,i,i,i,i
COc1ccc(OC)c(S(=O)(=O)N2CCC(C(=O)Nc3cc(C)ccc3C)CC2)c1,-0.85,-2.2,i,i,-10.3*,i,i,i,i
Cc1ccc(-c2nn(-c3ccccc3)cc2CO)cc1,-0.54,-14.7,i,i,i,i,.,.,.
CCOC(=O)C1CCN(C(=O)C2CCN(S(=O)(=O)c3cc(Cl)ccc3OCC)CC2)CC1,0.45,-6.5,i,i,i,i,.,.,.
O=C(CN1C(=O)c2ccccc2C1=O)Oc1ccc(Cl)cc1,-0.69,-3.8,i,i,i,i,.,.,.
Cc1cccc(N2CCN(C(=O)CCC(=O)N3CC(C)Oc4ccccc43)CC2)c1C (stereo not given),-1.04,-17.9,i,i,i,i,i,i,i
CSc1ncc2[nH]c(C(O)c3ccccc3)nc2n1 (stereo not given),.,.,i,.,.,.,.,.,.
O=C(CSc1nc(-c2ccccc2Cl)ns1)c1ccc(Cl)cc1,-1.2,1.2,i,i,-12.3*,i,46.0%*,i,43.0%*
O=C(c1ccc(Cl)c(S(=O)(=O)N2CCc3ccccc32)c1)N1CCN(c2ccccc2O)CC1,.,.,i,.,.,.,.,.,.
O=C1OC(N2C(=O)CC[C@H]2C(=O)Nc2ccc(Br)cc2F)c2ccccc21 (stereo not given in full),1.23,-3.4,i,i,i,i,.,.,.
CCOC(=O)c1nn(-c2cccc(Cl)c2)c2nc(Nc3ccccc3)cc(=O)n12,-0.44,-6.4,i,i,i,i,.,.,.
CCCCN(CC)CCCNC(=O)c1cn(-c2ccc(OC)cc2)c(=O)c2ccccc12,0.45,-5.2,i,i,i,i,.,.,.
CC(=O)Nc1nc(-c2ccc3c(c2)OCO3)cs1,0.04,-5.9,i,i,i,i,.,.,.
Cc1ccc(NC(=O)c2cccc(OC(F)F)c2)c(OC(F)F)c1,-1.89,-4.9,i,i,-8.66*,i,54.0%*,i,35.0%*
COC(=O)Cc1ccc(N(Cc2ccccc2F)S(=O)(=O)c2ccc(Cl)cc2)cc1,0.71,-16.6,i,i,-12*,i,60.0%*,i,40.0%*
COc1cccc(-c2c(C(=O)O)cc(O)c3ccc(OC)cc23)c1,.,.,i,.,.,.,.,.,.
COc1cc(Cl)c(C)cc1NC(=O)CSc1cc(Cl)ccc1Cl,-0.34,-24.9,i,i,-9.78*,i,56.0%*,i,43.5%*
CCCCCCCCC(=O)NNC(=O)c1c(O)c2ccccc2n(CCC)c1=O,0.45,-11.1,i,i,i,i,i,i,i
Cc1ccccc1OCCn1cc(C(=S)N2CCCC2)c2ccccc21,-0.79,-6.7,i,i,-9.65*,i,i,i,30.0%*
COc1ccc2[nH]c3c(c2c1)CCN1C(=O)C(CC(=O)NCCc2ccccn2)C[C@H](C(=O)N(C(C)C)C(C)C)[C@@]31C (stereo not given in full),.,.,i,.,.,.,.,.,.
CC1CCCCN1CCNC(=O)Cn1nc(-c2ccccc2)ccc1=O (stereo not given),0.24,2.5,i,i,i,i,.,.,.
O=C(CCc1ccccc1)N1CCCC(Nc2ccc(F)cc2)C1 (stereo not given),-0.66,-6.1,i,i,i,i,i,i,i
CCOC(=O)[C@@H]1[C@H]2COc3ccccc3[C@@H]2N2C(=O)N(c3cccc(Cl)c3)C(=O)[C@@]12C,-0.07,-13.6,i,i,-12.3*,i,56.5%*,i,35.0%*
SMILES,Kir21 block,hERG protect,KCNK3 inh,KCNQ1 act,KCNK9 block,KCNQ1 block,KCNK9 inh conf,Kir2-1 spec,KCNK9 uninduced
O=C(Nc1ncccn1)c1cc(-c2cccc(Br)c2)nc2ccccc12,-0.17,-4.0,i,i,i,i,.,.,.
O=C(O)CN1C(=O)/C(=C\c2ccccc2OCc2ccc(Cl)cc2)SC1=S,0.8,-9.5,i,i,i,i,i,i,i
CC1CCN(S(=O)(=O)c2ccc(NC(=O)c3ccncc3)cc2)CC1,1.56,-12.9,i,i,i,i,.,.,.
O=C(NCc1ccccc1)c1onc(CSc2ccc(Cl)cc2)c1C(=O)NCC1CC1,0.85,-9.7,i,i,i,i,i,i,i
CN=C1N(C)C[C@@H]2[C@@H]3C(=O)N(C)C(=O)[C@@H]3[C@](C)(C(=O)OC)N12,.,.,i,.,.,.,.,.,.
CN(C)S(=O)(=O)c1ccc(NC(=O)CSc2nnc(-c3ccco3)o2)cc1,.,.,i,.,.,.,.,.,.
COc1ccc(CN2CCN(S(=O)(=O)c3ccc(C)cc3)CC2)cc1Br,-0.51,-12.2,i,i,i,i,i,i,i
CSCCC(NC=O)C(=O)NC(C)C(=O)O (stereo not given),.,.,i,.,.,.,.,.,.
COc1cc(CSC)nc(-c2ccccc2)n1,0.34,-6.4,i,i,i,i,.,.,.
CC(=O)/C(N=Nc1cccc(C(F)(F)F)c1)=C(\C)O,1.02,-3.6,i,i,i,i,.,.,.
CCOC(=O)CC1C(=O)NCCN1c1nc2ccc(C)cn2c(=O)c1/C=C1\SC(=S)N(CC(C)C)C1=O (stereo not given),-4.21,-18.9,i,i,-9.87*,8*,45.5%*,43.0%*,61.5%*
Cc1ccc(-c2csc(N(CC3CCCO3)C(=O)c3ccco3)n2)cc1 (stereo not given),0.91,-11.6,i,i,-8.59*,i,43.0%*,i,33.5%*

# Screening results (PubChem BioAssay)
